5HT1a ag – human 5-HT1a receptor agonists, primary screen, cell-based, CHO, Ga15 NFAT-bla reporter | 65,000 tested, 0.56% active | AID 567, 2006 | 5-hydroxytryptamine receptor 1A (Homo sapiens), P08908 | activation, % at 10 µM | CHO 5-HT1a Ga15 NFAT-bla reporter, FRET ratio; 0% basal, 100% maximal reference agonist;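 active = activation above the screen-wide mean activation plus 3 SD, cut at about 19% in these data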
Target sequence (P08908 whole entry, looked up): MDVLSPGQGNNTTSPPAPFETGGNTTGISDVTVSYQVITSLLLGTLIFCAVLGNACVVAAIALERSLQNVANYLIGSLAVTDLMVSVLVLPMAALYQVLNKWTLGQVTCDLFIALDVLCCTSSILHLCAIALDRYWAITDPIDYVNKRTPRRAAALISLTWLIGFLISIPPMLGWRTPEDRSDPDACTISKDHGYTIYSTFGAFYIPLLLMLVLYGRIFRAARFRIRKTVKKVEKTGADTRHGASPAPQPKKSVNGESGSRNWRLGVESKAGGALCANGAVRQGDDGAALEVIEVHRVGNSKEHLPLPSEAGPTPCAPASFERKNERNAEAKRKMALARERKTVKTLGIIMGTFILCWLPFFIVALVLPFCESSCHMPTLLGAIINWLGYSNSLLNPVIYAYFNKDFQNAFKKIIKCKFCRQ
5HT1E antag – 5-HT1E receptor antagonists, primary screen, cell-based, HTS | 5-hydroxytryptamine receptor 1E (Homo sapiens), P28566 | CHO 5-HT1E Ga15 NFAT-bla reporter, FRET, antagonist | AID 571, 2007 | 65,000 tested, 0.99% active | inhibition, % at 6 µM;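 active = inhibition above a set limit, the mean inhibition across every tested compound plus 3 SD, cut at about 29% in these data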;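 also: signal is the 460 over 535 nm emission ratio of beta-lactamase substrate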
HTR1E agonist – 5-HT1E receptor agonists, primary screen, cell-based, HTS; 5-hydroxytryptamine receptor 1E (Homo sapiens), P28566; activation, % at 6 µM; 65,000 tested, 0.69% active; CHO 5-HT1E Ga15 NFAT-bla reporter, FRET; 0% DMSO wells, 100% control agonist wells;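 active = activation above a set limit, the screen-wide mean activation plus 3 SD, cut at about 8.5% in these data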
Jurkat viability – cytotoxicity toward Jurkat T cells, primary screen, cytotoxicity control, cell-based, Jurkat E6.1, 60K MLSMR library; Jurkat E6.1 viability, ATP luminescence, 48 h; 56,000 tested, 1.2% active; AID 463, 2006; inhibition, % at 4 µM;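 active = inhibition above the mean inhibition of all tested compounds plus 3 SD, cut at about 28% in these data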
HEK293 NFkB inh – inhibitors of PMA/ionomycin-induced NF-kB reporter, primary screen, antigen receptor NF-kB inhibitor project, cell-based, HEK-293 luciferase reporter, luminescence. HEK-293 NF-kB luciferase reporter. inhibition, % at 3 µM. 62,000 tested, 0.21% active. AID 465, 2006;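 active = inhibition above the mean of all tested compounds plus 3 SD, cut at about 40% in these data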
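Timing: 1 h pretreatment, 16 h stimulation, 37 °C; system: HEK-293 cells with stable firefly luciferase reporter driven by four HIV NF-kB elements; doses: 3 µM once, 0.30% DMSO; measured by: luciferase luminescence; control set: DMSO and 10 µM reference inhibitor; repeats: single test; reagent: PMA plus ionomycin mix as NF-kB-activating stimulus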
5HT1a antag – human 5-HT1a receptor antagonists, primary screen, cell-based, CHO, Ga15 NFAT-bla reporter. inhibition, % at 10 µM. 62,000 tested, 0.68% active. CHO 5-HT1a Ga15 NFAT-bla reporter, antagonist mode;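 active = inhibition above the mean of all tested compounds plus 3 SD, cut at about 43% in these data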;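 also: receptor stimulated by 5-CT agonist at 100 nM near EC80; beta-lactamase reporter measured by ratiometric fluorescence of a cleavable substrate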
Large screens that a line does not name were inactive. Rows were chosen to be rich in hits. Some 3.3% of all compounds tested hit in one or more screens of this group.

Cc1cc(-n2c(C)cc(C(=O)CSc3nnc4sc5ccccc5n34)c2C)no1	none
Cc1ccccc1OCc1nc(-c2ccc(NC(=O)c3ccco3)cc2)no1	none (no result: Jurkat viability)
Cc1ccc(-c2nc(Nc3ccccc3)n[nH]2)cc1	none
CCCn1c2ccccc2c2nnc(SCC(=O)Nc3ncccn3)nc21	5HT1E antag 31
CC(OC(=O)c1cccs1)C(=O)NCc1ccco1 (centres undefined)	HTR1E agonist 15.7
CC(=O)Nc1nc(C)nc(-c2ccccc2)c1C(C)=O	none
CCOC(=O)C(CO)(NC(C)=O)C(=O)OCC	none
Cc1ccc(C(=O)OCc2cn3ccccc3n2)cc1	5HT1a ag 100.6
CCCc1nn(CCc2ccccn2)c(N)c1CC	none
Cc1nc(C)n(C(C)CC(=O)O)n1 (centres undefined)	none (no result: Jurkat viability)
CC(C)C(OC(=O)c1cccs1)C(=O)NCc1ccco1 (centres undefined)	none
COc1ccc(OCc2nnc(SC(C)C(=O)Nc3nccs3)n2-c2ccccc2)cc1 (centres undefined)	none
Cc1cc(C)n2nc(SCC(=O)c3cc(C)n(-c4cc(C)on4)c3C)nc2n1	Jurkat viability 33.2
COc1ccccc1NC(=O)N1CCc2[nH]c3ccc(F)cc3c2C1	5HT1E antag 29.2
Cc1cc(C)nc(Nc2nc(=O)c3ccccc3s2)n1	5HT1a antag 61.8
O=C(c1ccccc1)N1CCN(CC(O)COCC2CC=CCC2)CC1 (centres undefined)	none
CCC(C(=O)NC1CCCC1)N(Cc1ccco1)C(=O)Cn1nnc(-c2ccc(C)cc2)n1 (centres undefined)	HTR1E agonist 9.0
CSc1nc2sc3c(c2c2nnnn12)CCCC3	HTR1E agonist 14.2 (no result: Jurkat viability, HEK293 NFkB inh, 5HT1a antag)
Cn1c(=O)c2sccc2n2c(CCCC(=O)NCc3ccc4c(c3)OCO4)nnc12	none (no result: Jurkat viability)
Cc1cc(NC(=O)c2cc(C3CC3)on2)no1	none
CCOC(=O)C1=C(N)N2C(=O)CSC2=C(C(=O)OC)C1	none (no result: Jurkat viability, HEK293 NFkB inh, 5HT1a antag)
CCCCC(CC)Cn1c(N)c(C#N)c2nc3ccccc3nc21 (centres undefined)	5HT1a ag 46, HTR1E agonist 17
N#CCCn1cc(/C=N/O)c(-c2ccc(-c3ccccc3)cc2)n1	Jurkat viability 43
COc1cccc(-n2c(C)c(C(C)=O)c(C(C)=O)c2C)c1	none
CCOCCCNC(=O)CN1CCN(Cc2ccccc2C)C1=O	none
CCOC(=O)c1cc2c(=O)n3ccccc3nc2n(CCCOC)c1=NC(C)=O	5HT1a ag 23 (no result: Jurkat viability)
COc1cccc(OCc2nc3ncc(Br)cc3[nH]2)c1	Jurkat viability 64.6
COCCn1c(-c2cc(OC)c(OC)c(OC)c2)nc2oc3ccccc3c(=O)c2c1=O	none
CCCc1cc(=O)oc2c(C)c3occ(C)c3cc12	5HT1E antag 39
Cc1cc2cc(CN(C(=O)C3CC3)C3CCCC3)c3nnnn3c2cc1C	none
O=C(CCN1CCCC1Cc1ccccc1)c1ccc2c(c1)OCCO2 (centres undefined)	HTR1E agonist 8.9 (no result: Jurkat viability, HEK293 NFkB inh, 5HT1a antag)
CCCCCOC(=O)c1ccccc1C(=O)O	none
Cc1nn(C)c(C)c1CNC(=O)c1nn2c(c1Cl)NC(c1cccs1)CC2C(F)(F)F (centres undefined)	Jurkat viability 41
Cc1cccc(OCc2nc(C)cc(=O)[nH]2)c1	none (no result: Jurkat viability, HEK293 NFkB inh, 5HT1a antag)
CC1=C(C(=O)OC2CCCCC2)C(c2ccco2)C2=C(CC(C)(C)CC2=O)N1 (centres undefined)	5HT1E antag 44.1
O=C(c1cc2ccccc2oc1=O)N(Cc1ccc2c(c1)OCO2)Cc1ccco1	none
CNc1nc(C)c(C#N)c(-c2ccccc2)c1C(C)=O	HTR1E agonist 18
C=CCn1c(SCc2c(F)cccc2Cl)nnc1-c1ccco1	none
OCCCc1nc2n(n1)C(c1cccs1)C=C(c1ccccc1)N2 (centres undefined)	none
CCOC(=O)c1cn2c3c(c(F)c(F)c(F)c3c1=O)SC(N1CCCC1)=N2	none
Cc1ccccc1OCc1nc(-c2ccc(NC(=O)c3ccc4c(c3)OCO4)cc2)no1	HTR1E agonist 9.2
O=C(NC1CCCCC1)C(c1ccccc1F)N(Cc1ccco1)C(=O)Cn1nnc2ccccc21 (centres undefined)	5HT1a antag 55
COC(=O)c1ccc(CN2C(=O)NC3(CCCCC3C)C2=O)o1 (centres undefined)	none (no result: Jurkat viability)
CSc1nnc2c3ccccc3n(CCc3ccccc3)c2n1	Jurkat viability 37, HEK293 NFkB inh 58
CCOc1ccc(CCNC(=O)CN2CCN(Cc3ccccc3C)C2=O)cc1OCC	5HT1a ag 47.5
O=C(Nc1ccccc1C(F)(F)F)N1CCCCCC1	none
CC1=C(C(=O)OC2CCCCC2)C(c2ccc(C)o2)C2=C(CCCC2=O)N1 (centres undefined)	5HT1E antag 30.3
c1ccc(/N=C2\N=C(Nc3ccccn3)c3ccccc32)nc1	Jurkat viability 49.9
Nc1c(NCc2ccccc2F)c(=O)[nH]c(=O)n1Cc1ccccc1	5HT1a ag 81.1 (no result: Jurkat viability)
OCCCc1nc2n(n1)C(c1ccccc1Cl)C=C(c1cccs1)N2 (centres undefined)	5HT1E antag 50, 5HT1a antag 44
O=C(NCc1ccccc1F)C1CCCN1C(=O)NCc1ccccc1 (centres undefined)	none
O=C(Nc1ccc(S(=O)(=O)NCc2ccco2)cc1)c1ccc2ccccc2n1	5HT1a antag 49
CCOC(=O)C1CCN(Cc2ccccc2C(F)(F)F)CC1	none
N#Cc1c(N)nc(SC2CCCCC2=O)c(C#N)c1-c1ccco1 (centres undefined)	5HT1E antag 41.7 (no result: Jurkat viability)
O=c1[nH]cnc2cc(Cl)ccc12	5HT1a ag 50
Cc1nn(Cc2ccccc2)c2sc(C(=O)NCc3cccnc3)cc12	5HT1a ag 39
CCOC(=O)c1sc(NC(=O)COC(=O)Cn2cnc3ccccc32)c(C(=O)OCC)c1C	none
COC(=O)C1=CN(CC2CCCO2)C=C(C(=O)OC)C1c1cc(OC)c(OC)c(OC)c1 (centres undefined)	none (no result: Jurkat viability)
Cc1ccccc1-n1ncc2c(SCC(=O)NCc3cccs3)ncnc21	Jurkat viability 39.9
N=c1c(C(=O)NCc2ccc(F)cc2)cc2c(=O)n3ccccc3nc2n1CCCN1CCOCC1	5HT1a ag 31
C=CCn1c(=N)c(C(=O)NCCCOC)cc2c(=O)n3cc(C)ccc3nc21	none

Source: PubChem BioAssay
